# Experimental data from article PMC3034734 (Chemistry & biology, 2009).
# Changes are numbered by the printed parent chain. Where two headings read alike, the source gives them in different places.
# Legend:
# [1] = biological target: T1, purified recombinant rat MGL (Rattus norvegicus, UniProt Q8R431); assay: Inhibition of purified recombinant MGL; format: biochemical
# T1 sequence (Q8R431 1-303): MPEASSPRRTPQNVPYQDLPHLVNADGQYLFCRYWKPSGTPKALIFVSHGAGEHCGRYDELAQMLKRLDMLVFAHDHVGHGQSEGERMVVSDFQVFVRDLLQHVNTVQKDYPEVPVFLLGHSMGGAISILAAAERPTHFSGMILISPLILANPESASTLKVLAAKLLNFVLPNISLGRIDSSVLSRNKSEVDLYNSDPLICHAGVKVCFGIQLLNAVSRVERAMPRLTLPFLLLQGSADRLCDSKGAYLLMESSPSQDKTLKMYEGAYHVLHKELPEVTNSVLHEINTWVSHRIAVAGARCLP
# [2] = system: primary cultures of rat cortical neurons; assay: 2-AG and PEA levels in primary cultures of rat cortical neurons; format: cell-based
# rat ABHD6 = biological target: T2, rat ABHD6 (Rattus norvegicus, UniProt Q5XI64); assay: ABHD6 activity assay; format: biochemical
# T2 sequence (Q5XI64 1-337): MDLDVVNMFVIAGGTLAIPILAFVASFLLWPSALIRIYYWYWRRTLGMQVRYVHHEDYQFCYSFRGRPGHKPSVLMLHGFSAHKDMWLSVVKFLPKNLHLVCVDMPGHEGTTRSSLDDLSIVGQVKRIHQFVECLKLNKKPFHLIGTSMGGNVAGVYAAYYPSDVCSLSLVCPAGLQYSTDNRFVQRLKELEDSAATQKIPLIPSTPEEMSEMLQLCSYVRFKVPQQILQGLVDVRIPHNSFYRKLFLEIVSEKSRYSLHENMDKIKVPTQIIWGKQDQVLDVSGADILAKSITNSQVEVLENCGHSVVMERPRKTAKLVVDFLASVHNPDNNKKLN
# rat brain FAAH = biological target: T3, rat brain FAAH (Rattus norvegicus, UniProt P97612); assay: FAAH activity in rat brain homogenates; format: biochemical; details: in vitro, Table S1
# T3 sequence (P97612 1-579): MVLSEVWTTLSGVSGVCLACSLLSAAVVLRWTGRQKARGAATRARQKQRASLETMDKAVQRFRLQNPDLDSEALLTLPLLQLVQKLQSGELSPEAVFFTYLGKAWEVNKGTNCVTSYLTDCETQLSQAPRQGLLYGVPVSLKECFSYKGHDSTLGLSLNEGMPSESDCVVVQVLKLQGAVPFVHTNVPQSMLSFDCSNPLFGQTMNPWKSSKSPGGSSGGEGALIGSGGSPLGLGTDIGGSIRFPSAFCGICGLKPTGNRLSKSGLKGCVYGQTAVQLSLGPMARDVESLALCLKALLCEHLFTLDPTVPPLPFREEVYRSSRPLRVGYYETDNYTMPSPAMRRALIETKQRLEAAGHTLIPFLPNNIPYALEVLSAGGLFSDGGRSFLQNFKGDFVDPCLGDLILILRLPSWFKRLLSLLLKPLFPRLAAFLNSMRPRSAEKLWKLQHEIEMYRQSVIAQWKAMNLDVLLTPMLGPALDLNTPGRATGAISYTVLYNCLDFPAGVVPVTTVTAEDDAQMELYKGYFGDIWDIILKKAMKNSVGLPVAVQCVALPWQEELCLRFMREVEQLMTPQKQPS
# non-purified HeLa MGL = biological target: T4, non-purified HeLa MGL (Rattus norvegicus, UniProt Q8R431); assay: Michaelis-Menten kinetic analysis of the MGL reaction; format: biochemical; details: for Vmax of MGL in presence of inhibitor: vehicle 200±20; for Mechanism of MGL inhibition: from rapid dilution and kinetic experiments
# T4 sequence (Q8R431 1-303): T1 sequence (Q8R431 1-303)
# [3] = system: rat brain diacylglycerol lipase; assay: DGL activity in rat brain homogenates; format: biochemical; details: in vitro, Table S1
# MGL C201G mutant = biological target: T5, MGL C201G mutant (Rattus norvegicus, UniProt Q8R431, C201G); assay: Inhibition of MGL C201G mutant in HeLa cell extracts; format: biochemical
# T5 sequence (Q8R431 1-303 C201G): T1 sequence (Q8R431 1-303) with C201G
# MGL C208G mutant = biological target: T6, MGL C208G mutant (Rattus norvegicus, UniProt Q8R431, C208G); assay: Inhibition of MGL C208G mutant in HeLa cell extracts; format: biochemical
# T6 sequence (Q8R431 1-303 C208G): T1 sequence (Q8R431 1-303) with C208G
# rat ABHD12 = biological target: T7, rat ABHD12 (Rattus norvegicus, UniProt Q6AYT7); assay: ABHD12 activity assay; format: biochemical; details: in vitro
# T7 sequence (Q6AYT7 1-398): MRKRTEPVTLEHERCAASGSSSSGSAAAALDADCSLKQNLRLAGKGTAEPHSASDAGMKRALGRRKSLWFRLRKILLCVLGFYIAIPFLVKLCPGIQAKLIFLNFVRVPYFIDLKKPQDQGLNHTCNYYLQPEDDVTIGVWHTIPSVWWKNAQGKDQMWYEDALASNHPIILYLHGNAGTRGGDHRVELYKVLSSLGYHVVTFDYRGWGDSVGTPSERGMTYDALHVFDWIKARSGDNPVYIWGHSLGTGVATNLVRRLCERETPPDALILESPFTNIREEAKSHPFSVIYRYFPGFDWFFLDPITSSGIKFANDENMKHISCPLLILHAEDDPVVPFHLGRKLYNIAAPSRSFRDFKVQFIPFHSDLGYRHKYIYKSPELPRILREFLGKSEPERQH
# Procedure, shortened: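 Rat full-length ABHD12 (V5-tagged) transiently expressed in HeLa cells, harvested at 48 h, and homogenised in 50 mM Tris-Cl pH 8.0 with 0.32 M sucrose. Modified MGL assay run at pH 7.5 with 3 μg protein per reaction for 30 min at 37°C. Samples extracted; product (m/z 281) quantified by negative-ion ESI LC/MS in SIM mode against heptadecanoic acid standard.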
# [4] = biological target: T8, rat recombinant N-acylethanolamide acid amidase (Rattus norvegicus, UniProt Q5KTC7); assay: NAAA activity assay; format: biochemical; details: in vitro, Table S1
# T8 sequence (Q5KTC7 131-362 limits assumed): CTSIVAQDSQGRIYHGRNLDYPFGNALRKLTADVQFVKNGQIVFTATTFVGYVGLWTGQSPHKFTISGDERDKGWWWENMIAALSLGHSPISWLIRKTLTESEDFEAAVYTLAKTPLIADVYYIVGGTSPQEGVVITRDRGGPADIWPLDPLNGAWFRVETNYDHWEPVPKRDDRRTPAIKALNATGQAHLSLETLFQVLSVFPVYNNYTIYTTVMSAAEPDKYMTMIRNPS
# T8 sequence (Q5KTC7 34-130 limits assumed): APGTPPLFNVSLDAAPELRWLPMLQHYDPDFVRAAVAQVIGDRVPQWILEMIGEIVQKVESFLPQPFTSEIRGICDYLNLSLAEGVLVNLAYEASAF
# Procedure, shortened: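 Rat NAAA (Flag-tagged) from stably transfected HEK293 cells (G418 0.3 mg/ml), prepared by sonication, differential centrifugation, freeze-thaw and 105,000 × g supernatant. 50 μM heptadecenoylethanolamide incubated with 10 μg protein in 50 mM sodium phosphate pH 5.0, 0.1% Triton X-100, 3 mM DTT, 30 min at 37°C. Stopped with cold methanol containing heptadecanoic acid; product (m/z 267) measured by LC/MS SIM.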
# purified MGL = purified MGL (Rattus norvegicus, UniProt Q8R431); format: biochemical
# [5] = biological target: T9, non-purified HeLa MGL (wild-type) (Rattus norvegicus, UniProt Q8R431); assay: Inhibition of non-purified MGL; format: biochemical
# T9 sequence (Q8R431 1-303): T1 sequence (Q8R431 1-303)
# MGL Cys32 mutant = biological target: T10, MGL Cys32 mutant (Rattus norvegicus, UniProt Q8R431, C32G); assay: Inhibition of MGL Cys32 mutant; format: biochemical; details: data not shown
# T10 sequence (Q8R431 1-303 C32G): T1 sequence (Q8R431 1-303) with C32G
# [6] = IC50, inhibition of non-purified MGL, cell lysates of MGL-transfected HeLa cells
# [7] = IC50, wild-type MGL in HeLa cell extracts, wt control of the mutational analysis
compound,measurement,setting,value
CC1=C(O)C(=O)C=C2C1=CC=C1[C@@]2(C)CC[C@@]2(C)[C@@H]3C[C@](C)(C(=O)O)CC[C@]3(C)CC[C@]12C [Celastrol],IC50,[1],1.6 ± 0.4 µM
Cc1c(O)c(O)cc2c1CC=C1[C@@]2(C)CC[C@@]2(C)[C@@H]3C[C@](C)(C(=O)O)CC[C@]3(C)CC[C@]12C [Dihydrocelastrol],IC50,[1],15 ± 4 µM
CC(=O)Oc1cc2c(c(C)c1OC(C)=O)CC=C1[C@@]2(C)CC[C@@]2(C)C3C[C@](C)(C(=O)O)CC[C@]3(C)CC[C@]12C (some centres unmarked) [Dihydrocelastryl Diacetate],IC50,"[1]; read-out: IC50, inhibition of purified recombinant MGL",15 ± 3 µM
"CCCCC/C=C\C/C=C\C/C=C\C/C=C\CCCCN1C(=O)C=CC1=O [N-arachidonylmaleimide, reference compound]",Effect on 2-AG levels,[2],increased
same,Effect on PEA levels,[2],increased
COC(=O)[C@]1(C)CC[C@]2(C)CC[C@]3(C)C4=CC=C5C(=CC(=O)C(O)=C5C)[C@]4(C)CC[C@@]3(C)[C@@H]2C1 [Pristimerin],IC50,rat ABHD6,0.098 ± 0.008 µM
same,Effect on PEA levels,"[2]; 1 μM, 30 min",not accompanied by any significant changes
same,Cellular 2-AG concentrations,"[2]; 1 μM, 30 min, over vehicle-treated neurons",1.6±0.1 fold change
same,Effect on FAAH activity,rat brain FAAH,no significant effect
same,Vmax of MGL in presence of inhibitor,non-purified HeLa MGL; 100 nM inhibitor,174 ± 7 pmol/min/µg
same,Vmax of MGL in presence of inhibitor,non-purified HeLa MGL; 300 nM inhibitor,104 ± 7 pmol/min/µg
same,Vmax of MGL in presence of inhibitor,non-purified HeLa MGL; 500 nM inhibitor,51 ± 18 pmol/min/µg
same,Mechanism of MGL inhibition,non-purified HeLa MGL,"rapid, reversible and non-competitive"
same,Effect on diacylglycerol lipase activity,[3],no significant effect
same,Effect of Cys201 mutation on inhibitory potency,"MGL C201G mutant; C201G vs wt, HeLa cell extracts",without affecting the potency
same,IC50,MGL C208G mutant,1180 ± 174 nM
same,Effect on ABHD12 activity,rat ABHD12,did not affect the activity
same,Effect on N-acylethanolamide acid amidase activity,[4],no significant effect
same,Time-course of MGL inhibition,purified MGL,almost immediate blockade of MGL activity
same,IC50,[5]; [6],398 ± 68 nM
same,IC50,[5]; [7],350 ± 37 nM
same,Effect of Cys32 mutation on activity of inhibitor,MGL Cys32 mutant,did not influence the activity
COC(=O)[C@]1(C)CC[C@]2(C)CC[C@]3(C)C4=CCc5c(cc(O)c(O)c5C)[C@]4(C)CC[C@@]3(C)[C@@H]2C1 [Pristimerol],IC50,[1],4 ± 0.5 µM
CC(C)=CCC[C@@H](C)[C@@H]1CC[C@]2(C)C3=C(CC[C@@]12C)[C@@]1(C)CC[C@H](O)C(C)(C)[C@@H]1CC3 [euphol],IC50,rat ABHD6,9 ± 1 µM
same,Effect on PEA levels,"[2]; 10 μM, 30 min, data not shown","small, non-significant change"
same,Cellular 2-AG levels,"[2]; 10 μM, 30 min, over vehicle-treated neurons",1.2±0.2 fold change
same,Mechanism of MGL inhibition,non-purified HeLa MGL,reversible and non-competitive
same,IC50,MGL C201G mutant,2600 ± 200 nM
same,Effect of Cys208 replacement on concentration-response curve,"MGL C208G mutant; C208G vs wt, HeLa cell extracts",no effect
same,IC50,[5]; [6],882 ± 78 nM
same,IC50,[5]; [7],513 ± 9 nM
same,Effect of Cys32 mutation on activity of inhibitor,MGL Cys32 mutant,did not influence the activity
